The assay has as its target urease (Canavalia ensiformis, UniProt P07374). Nature of the assay: Urease inhibition assay. Format: biochemical. In outline: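 Test compound was preincubated with urease (enzyme solution 5 U ml−1) in buffer for 10 min at 37 °C. Alkaline and phenolic reagents were then added, and absorbance was read at 625 nm. Thiourea served as the standard inhibitor. Assays were run in triplicate. % inhibition = (A control − A sample)/A control × 100. IC50 was obtained by non-linear regression of % inhibition against concentration.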
urease, sequence (P07374 whole entry, looked up): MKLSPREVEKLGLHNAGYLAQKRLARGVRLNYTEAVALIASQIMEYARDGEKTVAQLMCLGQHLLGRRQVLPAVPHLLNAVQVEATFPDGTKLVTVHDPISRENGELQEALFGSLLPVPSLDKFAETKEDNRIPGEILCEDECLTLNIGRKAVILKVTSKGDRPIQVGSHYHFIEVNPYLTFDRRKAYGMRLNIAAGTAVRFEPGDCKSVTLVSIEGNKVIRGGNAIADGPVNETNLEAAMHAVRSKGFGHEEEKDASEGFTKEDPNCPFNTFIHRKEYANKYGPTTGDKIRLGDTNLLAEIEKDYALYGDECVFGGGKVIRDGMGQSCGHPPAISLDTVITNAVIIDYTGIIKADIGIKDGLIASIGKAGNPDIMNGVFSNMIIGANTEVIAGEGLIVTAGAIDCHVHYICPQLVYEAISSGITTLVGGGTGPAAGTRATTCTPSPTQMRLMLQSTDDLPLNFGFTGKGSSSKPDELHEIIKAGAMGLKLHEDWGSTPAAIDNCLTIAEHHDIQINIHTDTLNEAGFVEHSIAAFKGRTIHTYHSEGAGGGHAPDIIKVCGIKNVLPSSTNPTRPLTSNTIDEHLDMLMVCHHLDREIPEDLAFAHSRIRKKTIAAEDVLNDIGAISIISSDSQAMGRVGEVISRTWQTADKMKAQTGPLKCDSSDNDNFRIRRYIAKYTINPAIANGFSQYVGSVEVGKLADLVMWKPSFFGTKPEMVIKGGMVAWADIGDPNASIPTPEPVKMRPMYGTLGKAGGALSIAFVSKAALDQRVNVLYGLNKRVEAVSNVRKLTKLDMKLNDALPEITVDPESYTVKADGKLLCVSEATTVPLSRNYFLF
What is called IC50 is the concentration at which inhibition is half-maximal. A higher IC50 goes with lower potency. Molecule `CC(c1ccc(-c2ccccc2)c(F)c1)c1nnc(-c2cccc(O)c2O)o1` (stereo not drawn) [Compound 31, 3-(5-(1-(2-Fluoro-[1,1′-biphenyl]-4-yl)ethyl)-1,3,4-oxadiazol-2-yl)benzene-1,2-diol] had a concentration for half-maximal inhibition (IC50) of 15 ± 0.3 µM.

`CC(c1ccc(-c2ccccc2)c(F)c1)c1nnc(-c2cc([N+](=O)[O-])ccc2Cl)o1` (stereo not drawn) [Compound 11, 2-(2-Chloro-5-nitrophenyl)-5-(1-(2-fluoro-[1,1′-biphenyl]-4-yl)ethyl)-1,3,4-oxadiazole] gave an IC50 of 41 ± 1.2 µM.

As for `COc1ccc(OC)c(-c2nnc(C(C)c3ccc(-c4ccccc4)c(F)c3)o2)c1` (stereo not drawn) [Compound 25, 2-(2,5-Dimethoxyphenyl)-5-(1-(2-fluoro-[1,1′-biphenyl]-4-yl)ethyl)-1,3,4-oxadiazole], half-maximal inhibition (IC50) was put at 35 ± 1.5 µM.

The molecule `COc1ccc(Br)cc1-c1nnc(C(C)c2ccc(-c3ccccc3)c(F)c2)o1` (stereo not drawn) [Compound 9, 2-(5-Bromo-2-methoxyphenyl)-5-(1-(2-fluoro-[1,1′-biphenyl]-4-yl)ethyl)-1,3,4-oxadiazole] came in with an IC50 of 72 ± 1.2 µM. Compared with the last molecule, the IC50 is about 2.1-fold higher.

The molecule `CC(c1ccc(-c2ccccc2)c(F)c1)c1nnc(-c2ccc(O)c(O)c2O)o1` (stereo not drawn) [Compound 6, 4-(5-(1-(2-Fluoro-[1,1′-biphenyl]-4-yl)ethyl)-1,3,4-oxadiazol-2-yl) benzene-1,2,3-triol] returned an IC50 of 20 ± 0.5 µM.

Turning to `CC(c1ccc(-c2ccccc2)c(F)c1)c1nnc(-c2cccc([N+](=O)[O-])c2)o1` (stereo not drawn) [Compound 8, 2-(1-(2-Fluoro-[1,1′-biphenyl]-4-yl)ethyl)-5-(3-nitrophenyl)-1,3,4-oxadiazole], the half-inhibitory concentration (IC50) was 41 ± 1.2 µM. This IC50 lies about 2-fold higher than the previous one.

`COc1ccc(-c2nnc(C(C)c3ccc(-c4ccccc4)c(F)c3)o2)c(Cl)c1OC` (stereo not drawn) [Compound 17, 2-(2-Chloro-3,4-dimethoxyphenyl)-5-(1-(2-fluoro-[1,1′-biphenyl]-4-yl)ethyl)-1,3,4-oxadiazole] yielded an IC50 of 36 ± 1.2 µM.

`Cc1ccc(-c2nnc(C(C)c3ccc(-c4ccccc4)c(F)c3)o2)s1` (stereo not drawn) [Compound 30, 2-(1-(2-Fluoro-[1,1′-biphenyl]-4-yl)ethyl)-5-(5-methylthiophen-2-yl)-1,3,4-oxadiazole]: the concentration for half-maximal inhibition (IC50) stood at 12 ± 0.1 µM.

As to `COc1ccc(-c2nnc(C(C)c3ccc(-c4ccccc4)c(F)c3)o2)c(OC)c1OC` (stereo not drawn) [Compound 10, 2-(2,3,4-Trimethoxyphenyl)-5-(1-(2-fluoro-[1,1′-biphenyl]-4-yl)ethyl)-1,3,4-oxadiazole], it took 20 ± 0.5 µM to reach half-maximal inhibition (IC50).

With `COc1cc(-c2nnc(C(C)c3ccc(-c4ccccc4)c(F)c3)o2)cc(OC)c1Br` (stereo not drawn) [Compound 23, 2-(4-Bromo-3,5-dimethoxyphenyl)-5-(1-(2-fluoro-[1,1′-biphenyl]-4-yl)ethyl)-1,3,4-oxadiazole], the IC50 was 37 ± 1.4 µM.

As to `CC(c1ccc(-c2ccccc2)c(F)c1)c1nnc(-c2ccc(Br)cc2)o1` (stereo not drawn) [Compound 21, 2-(4-Bromophenyl)-5-(1-(2-fluoro-[1,1′-biphenyl]-4-yl)ethyl)-1,3,4-oxadiazole], inhibition was half-maximal at 13 ± 0.2 µM (IC50).

As for `CC(c1ccc(-c2ccccc2)c(F)c1)c1nnc(-c2ccc([N+](=O)[O-])cc2)o1` (stereo not drawn) [Compound 16, 2-(1-(2-Fluoro-[1,1′-biphenyl]-4-yl)ethyl)-5-(4-nitrophenyl)-1,3,4-oxadiazole], the IC50 is 13 ± 0.2 µM.

For the molecule `CC(c1ccc(-c2ccccc2)c(F)c1)c1nnc(-c2ccccc2N)o1` (stereo not drawn) [Compound 7, 2-(5-(1-(2-Fluoro-[1,1′-biphenyl]-4-yl)ethyl)-1,3,4-oxadiazol-2-yl) aniline], the midpoint of inhibition, the IC50, lay at 16 ± 0.1 µM. This IC50 and that of the molecule before are within 1.5-fold of each other.

The molecule `CC(c1ccc(-c2ccccc2)c(F)c1)c1nnc(-c2ccc(O)c(Br)c2)o1` (stereo not drawn) [Compound 28, 2-Bromo-4-(5-(1-(2-fluoro-[1,1′-biphenyl]-4-yl)ethyl)-1,3,4-oxadiazol-2-yl)phenol] registered an IC50 of 14 ± 0.3 µM.

On to `COc1cccc(OC)c1-c1nnc(C(C)c2ccc(-c3ccccc3)c(F)c2)o1` (stereo not drawn) [Compound 15, 2-(2,6-Dimethoxyphenyl)-5-(1-(2-fluoro-[1,1′-biphenyl]-4-yl)ethyl)-1,3,4-oxadiazole], for which the IC50 turned out to be 31 ± 1.2 µM. Against the preceding molecule, the IC50 is about 2.2-fold higher.

Molecule `COc1ccc(-c2nnc(C(C)c3ccc(-c4ccccc4)c(F)c3)o2)c(F)c1` (stereo not drawn) [Compound 22, 2-(2-Fluoro-4-methoxyphenyl)-5-(1-(2-fluoro-[1,1′-biphenyl]-4-yl)ethyl)-1,3,4-oxadiazole] gave a 50% inhibitory concentration (IC50) of 31 ± 1.4 µM.

In turn, `CSc1ccc(-c2nnc(C(C)c3ccc(-c4ccccc4)c(F)c3)o2)cc1` (stereo not drawn) [Compound 27, 2-(1-(2-Fluoro-[1,1′-biphenyl]-4-yl)ethyl)-5-(4-(methylthio)phenyl)-1,3,4-oxadiazole] came in with an IC50 of 34 ± 2.4 µM.

`CCOc1ccc(-c2nnc(C(C)c3ccc(-c4ccccc4)c(F)c3)o2)c(OC)c1` (stereo not drawn) [Compound 12, 2-(4-Ethoxy-2-methoxyphenyl)-5-(1-(2-fluoro-[1,1′-biphenyl]-4-yl)ethyl)-1,3,4-oxadiazole] came in with a half-maximal inhibitory concentration (IC50) of 74 ± 1.3 µM.

Turning to `COc1ccccc1-c1nnc(C(C)c2ccc(-c3ccccc3)c(F)c2)o1` (stereo not drawn) [Compound 20, 2-(1-(2-Fluoro-[1,1′-biphenyl]-4-yl)ethyl)-5-(2-methoxyphenyl)-1,3,4-oxadiazole], the IC50 was determined as 12 ± 0.9 µM.

As for `CC(c1ccc(-c2ccccc2)c(F)c1)c1nnc(-c2ccc(-c3ccccc3)c(F)c2)o1` (stereo not drawn) [Compound 29, 2-(2-Fluoro-[1,1′-biphenyl]-4-yl)-5-(1-(2-fluoro-[1,1′-biphenyl]-4-yl)ethyl)-1,3,4-oxadiazole], inhibition was half-maximal at 41 ± 1.4 µM (IC50).

Molecule `CC(c1ccc(-c2ccccc2)c(F)c1)c1nnc(-c2ccccc2[N+](=O)[O-])o1` (stereo not drawn) [Compound 32, 2-(1-(2-Fluoro-[1,1′-biphenyl]-4-yl)ethyl)-5-(2-nitrophenyl)-1,3,4-oxadiazole] displayed an IC50 of 15 ± 0.3 µM.

Regarding `CCOc1cc(-c2nnc(C(C)c3ccc(-c4ccccc4)c(F)c3)o2)ccc1OC` (stereo not drawn) [Compound 14, 2-(3-Ethoxy-4-methoxyphenyl)-5-(1-(2-fluoro-[1,1′-biphenyl]-4-yl)ethyl)-1,3,4-oxadiazole], the IC50 worked out at 35 ± 1.2 µM.

`CC(c1ccc(-c2ccccc2)c(F)c1)c1nnc(-c2ccc(Br)cc2F)o1` (stereo not drawn) [Compound 24, 2-(4-Bromo-2-fluorophenyl)-5-(1-(2-fluoro-[1,1′-biphenyl]-4-yl)ethyl)-1,3,4-oxadiazole] gave an IC50 of 13 ± 0.1 µM.

Consider `COc1cc(-c2nnc(C(C)c3ccc(-c4ccccc4)c(F)c3)o2)ccc1F` (stereo not drawn) [Compound 13, 2-(4-Fluoro-3-methoxyphenyl)-5-(1-(2-fluoro-[1,1′-biphenyl]-4-yl)ethyl)-1,3,4-oxadiazole], for which 16 ± 0.9 µM corresponded to half-maximal inhibition (IC50).

The molecule `CC(c1ccc(-c2ccccc2)c(F)c1)c1nnc(-c2cccc3ccccc23)o1` (stereo not drawn) [Compound 5, 2-(1-(2-Fluoro-[1,1′-biphenyl]-4-yl)ethyl)-5-(naphthalen-1-yl)-1,3,4-oxadiazole] showed an IC50 of 39 ± 1.2 µM.

As for `COc1cc(-c2nnc(C(C)c3ccc(-c4ccccc4)c(F)c3)o2)ccc1Oc1ccccc1` (stereo not drawn) [Compound 19, 2-(1-(2-Fluoro-[1,1′-biphenyl]-4-yl)ethyl)-5-(3-methoxy-4-phenoxyphenyl)-1,3,4-oxadiazole], the IC50 came out at 16 ± 0.3 µM. This IC50 lies about 2.4-fold lower than the previous one.

The molecule `CC(c1ccc(-c2ccccc2)c(F)c1)c1nnc(-c2cccc(C(F)(F)F)c2)o1` (stereo not drawn) [Compound 26, 2-(1-(2-Fluoro-[1,1′-biphenyl]-4-yl)ethyl)-5-(3-(trifluoromethyl)phenyl)-1,3,4-oxadiazole] displayed an IC50 of 12 ± 0.1 µM.

Values taken from article PMC10464598 (RSC Advances, 2023).
